# Data as given in ChEMBL document CHEMBL1649253, “New approach for drug susceptibility testing: monitoring the stress response of mycobacteria” (2009).
# Experiments:
# Type in all cases: functional
# [1] = system: Mycobacterium tuberculosis; assay: Antibacterial activity against ethambutol-resistant Mycobacterium tuberculosis H37Ra
# In short: (§1)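 Broth microdilution in supplemented 7H9 (complete) medium with twofold drug dilutions. Inoculum 10^6 CFU/ml from cultures grown at 37°C to mid- or late-log phase. Incubated 21 days at 37°C, then turbidity inspected by eye against drug-free controls. MIC is the lowest concentration with no visible growth.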
# [2] = system: Mycobacterium tuberculosis; assay: Antibacterial activity against pyrazinamide-resistant Mycobacterium tuberculosis H37Ra; in short: as §1
# [3] = system: Mycobacterium tuberculosis; assay: Antibacterial activity against isoniazid-resistant Mycobacterium tuberculosis H37Ra; in short: as §1
# [4] = system: Mycobacterium tuberculosis; assay: Antibacterial activity against rifampin-resistant Mycobacterium tuberculosis H37Ra; in short: as §1
Compound,MIC [1] [µg/mL],MIC [2] [µg/mL],MIC [3] [µg/mL],MIC [4] [µg/mL]
CC[C@@H](CO)NCCN[C@@H](CC)CO [ETHAMBUTOL],> 400,5,5,5
NNC(=O)c1ccncc1 [ISONIAZID],0.2,0.2,> 16,0.2
NC(=O)c1cnccn1 [PYRAZINAMIDE],50,> 4000,50,50
CO[C@H]1/C=C/O[C@@]2(C)Oc3c(C)c(O)c4c(O)c(c(/C=N/N5CCN(C)CC5)c(O)c4c3C2=O)NC(=O)/C(C)=C\C=C\[C@H](C)[C@H](O)[C@@H](C)[C@@H](O)[C@@H](C)[C@H](OC(C)=O)[C@@H]1C [RIFAMPIN],0.2,0.2,0.2,16
